Test results reported in ChEMBL document CHEMBL5321273, “Bicyclic Peptide Library Screening for the Identification of Gαi Protein Modulators” (J Med Chem, 2023).
One block for each compound: values may come before it. Active and inactive are the calls of the source. The rule behind the calls is not given here.

Experiments:
HeLa [1] = test: Modulation of Galphai in forskolin-stimulated human HeLa cells assessed as adenylyl cyclase mediated increase in cAMP level at 2.5 uM incubated for 30 mins by BRET analysis relative to control; assay type: cell-based
How it was run: (§1)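 HeLa cells in DMEM/10% FBS transfected with Gαi(C351I) or pcDNA plus modified CAMYEL cAMP BRET sensor; replated 40K/well; peptide (10, 5, 2.5 μM final, assay buffer pH 8.0) 30 min RT; 100 μM IBMX + 10 μM CTZ added, luminescence 7 min; then Fsk, BRET 15 min; AUC normalized to no-peptide; triplicates.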

HeLa [2] = test: Cytotoxicity against human HeLa cells assessed as reduction in cell viability upto 80 uM incubated for overnight by MTT assay; assay type: toxicity, cell-based
HeLa [3] = test: Modulation of Galphai in forskolin-stimulated human HeLa cells assessed as adenylyl cyclase mediated decrease in cAMP level at 2.5 to 10 uM incubated for 30 mins by BRET analysis relative to control; assay type: cell-based; conditions: dose 2.5-10 µM; how it was run: as §1
NG108-15 [4] = test: Modulation of Galphai in DADLE/forskolin-stimulated NG108-15 cell membrane expressing human beta2-AR co-expressing […] receptor assessed as decrease in cAMP level at 10 uM relative to control; assay type: cell membranes; set-up: scale not given: the % may be the effect or the level left
How it was run: (§2)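 Cell-free AC assay on membranes from NG108–15 hybrid cells stably expressing human β2-AR; peptides 10 μM; cAMP production stimulated with Fsk or Fsk + DADLE; read by ELISA; values as percent of untreated control; n = 3, SD.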

NG108-15 [5] = test: Modulation of Galphai in forskolin/DADLE-stimulated NG108-15 cell membrane expressing human beta2-AR co-expressing mu-opioid receptor assessed as increase in cAMP level at 10 uM relative to control; assay type: cell membranes; how it was run: as §2
NG108-15 [6] = test: Modulation of Galphai in forskolin-stimulated NG108-15 cell membrane expressing human beta2-AR co-expressing […] receptor assessed as increase in cAMP level at 10 uM relative to control; assay type: cell membranes; how it was run: as §2
[7] = target: T1, Guanine nucleotide-binding protein G(i) subunit alpha-1 (Homo sapiens, UniProt P63096); test: Binding affinity to N-terminal 6His-tagged GDP-bound Galphai1 (unknown origin) expressed in Escherichia coli BL21 (DE3) assessed as dissociation constant by SPR analysis
How it was run: (§3)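 SPR: Gαi1 loaded with GDP or GMPPNP immobilized on sensor chip by amine coupling; peptides flowed over at varying concentrations; KD determined. Reverse orientation (peptide immobilized, protein flowed) also run.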

HeLa [8] = test: Modulation of Galphai in human HeLa cells assessed as hetero-trimer reassociation by measuring decrease in free G-beta/gamma dimer level at 2.5 uM incubated for 30 mins by BRET analysis; assay type: cell-based; conditions: filed as modulator
How it was run: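 Free Gβγ BRET using Rluc-fused GRK3ct as biosensor in HeLa cells; 30 min incubation with 2.5 μM peptide or none; BRET signal normalized to untreated; n = 3, S.E.M., one-way ANOVA.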

HeLa [9] = test: Modulation of Galphai in human HeLa cells assessed as increase in cAMP level at 2.5 uM incubated for 30 mins followed by forskolin stimulation measured after 30 mins by TR-FRET analysis relative to control; assay type: cell-based; conditions: filed as modulator, time 60.0 min
How it was run: (§4)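 Endpoint intracellular cAMP by TR-FRET (LANCE Ultra cAMP kit) in HeLa cells incubated with a range of peptide concentrations, then Fsk-stimulated or unstimulated; cAMP quantified against a cAMP standard curve.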

HeLa [10] = test: Modulation of Galphai in human HeLa cells assessed as hetero-trimer reassociation by measuring effect on phosphorylated Akt level at 2.5 uM incubated for 30 mins by immunoblotting analysis; assay type: cell-based
HeLa [11] = test: Modulation of Galphai in human HeLa cells assessed as hetero-trimer reassociation by measuring effect on total Akt level at 2.5 uM incubated for 30 mins by immunoblotting analysis; assay type: cell-based
HeLa [12] = test: Modulation of Galphai in human HeLa cells assessed as hetero-trimer reassociation by measuring decrease in free Galphai monomer level at 2.5 uM incubated for 30 mins by BRET analysis; assay type: cell-based; conditions: filed as modulator
How it was run: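 Gβγ release BRET: HeLa cells transfected with Venus-Gβ, Gγ and Rluc8-Gαi (500 ng each); peptide 2.5 μM 30 min RT; CTZ 10 μM added; BRET ratio from emission scan, AUC normalized to no-peptide; n = 3, S.E.M.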

HeLa [13] = test: Modulation of Galphai in human HeLa cells assessed as hetero-trimer reassociation by measuring effect on phosphorylated ERK level at 2.5 uM incubated for 30 mins by immunoblotting analysis; assay type: cell-based
[14] = Modulation of Galphai in human HeLa cells assessed as increase in cAMP level incubated for 30 mins followed by forskolin stimulation measured after 30 mins by TR-FRET analysis; assay type: cell-based; conditions: 0.5 h; how it was run: as §4
[15] = Stability in human plasma at 1 mM measured upto 180 mins by HPLC analysis; assay type: ADME, cell-free; conditions: 3 h, 1000 µM
HeLa [16] = test: Modulation of Galphai in isoproterenol-stimulated human HeLa cells assessed as effect on cAMP level at 2.5 to 5 uM incubated for 30 mins by BRET analysis relative to control; assay type: cell-based; conditions: dose 2.5-5 µM
How it was run: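 CAMYEL BRET in HeLa cells transfected with β2-AR plus modified CAMYEL; peptide (10, 5, 2.5 μM final) 30 min RT in pH 8.0 assay buffer; IBMX 100 μM + CTZ 10 μM, 7 min read; isoproterenol added, BRET 15 min; AUC normalized to untreated; triplicates.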

HeLa [17] = test: Modulation of Galphai in human HeLa cells assessed as hetero-trimer reassociation by measuring effect on total ERK level at 2.5 uM incubated for 30 mins by immunoblotting analysis; assay type: cell-based
[18] = target: T1, Guanine nucleotide-binding protein G(i) subunit alpha-1; test: Binding affinity to N-terminal 6His-tagged GMPPNP-bound Galphai1 (unknown origin) expressed in Escherichia coli BL21 (DE3) assessed as dissociation constant by SPR analysis; how it was run: as §3

T1 sequence (P63096 whole entry): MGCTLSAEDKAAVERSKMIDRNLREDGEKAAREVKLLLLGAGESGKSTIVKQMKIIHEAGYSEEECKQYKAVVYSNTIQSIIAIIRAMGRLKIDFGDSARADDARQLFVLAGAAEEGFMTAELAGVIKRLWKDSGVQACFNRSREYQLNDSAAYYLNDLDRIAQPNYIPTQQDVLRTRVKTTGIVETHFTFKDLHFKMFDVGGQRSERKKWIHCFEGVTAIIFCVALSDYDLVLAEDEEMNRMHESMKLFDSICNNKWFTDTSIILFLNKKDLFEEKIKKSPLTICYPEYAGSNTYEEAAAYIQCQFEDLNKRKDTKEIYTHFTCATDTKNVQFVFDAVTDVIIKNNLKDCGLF

- Activity (NG108-15 [4]): inactive
- Activity (NG108-15 [5]): inactive
- Activity (NG108-15 [6]): inactive
- Activity [7]: inactive
Structure (SMILES): CC[C@H](C)[C@@H]1NC(=O)c2cc3cc(c2)C(=O)NC[C@@H](C(=O)N[C@@H](CCCCN)C(N)=O)NC(=O)[C@H](Cc2c[nH]c4ccccc24)NC(=O)[C@@H](Cc2ccc4ccccc4c2)NC(=O)[C@@H](C(C)C)NC(=O)[C@H](CCCNC3=O)NC(=O)[C@@H](CC(N)=O)NC(=O)[C@@H](CC(C)C)NC1=O
- Activity (HeLa [1]): inactive
- Activity (HeLa [2]): Non-Toxic
- Activity (HeLa [3]): inactive

- IC50 [14]: 6.92 µM
- Stability [15]: Stable
- Activity (NG108-15 [5]; in the assay text read “delta-opioid receptor” for “mu-opioid receptor”): 30%
- Activity (NG108-15 [6]): 30%
- Kd [7]: 25.5 µM
Structure (SMILES): CC[C@H](C)[C@@H]1NC(=O)[C@@H](Cc2cccc3ccccc23)NC(=O)c2cc3cc(c2)C(=O)NC[C@@H](C(=O)N[C@@H](CCCCN)C(N)=O)NC(=O)[C@@H](C)NC(=O)[C@@H](Cc2ccccc2)NC(=O)[C@H](CCCNC(=N)N)NC(=O)[C@H](C)NC(=O)[C@@H](CCCNC3=O)NC(=O)[C@@H](C(C)C)NC(=O)[C@@H](Cc2ccccc2)NC1=O
- Activity (HeLa [8]): Active
- Activity (HeLa [9]): Active
- Activity (HeLa [10]): inactive
- Activity (HeLa [1]): 10%
- Activity (HeLa [11]): inactive
- Activity (HeLa [2]): Non-Toxic
- Activity (HeLa [12]): Active
- Activity (HeLa [13]): inactive
- Activity (HeLa [16]): inactive
- Activity (HeLa [17]): inactive

- Activity (NG108-15 [4]; filed as modulator): 40%
- Kd [18]: 0.71 µM
- Kd [7]: 5 µM
Structure (SMILES): NCCCC[C@H](NC(=O)[C@@H]1CNC(=O)c2cc3cc(c2)C(=O)N[C@H](Cc2cccc4ccccc24)C(=O)N[C@H](Cc2ccccc2)C(=O)N2CCC[C@@H]2C(=O)N[C@@H](CCCNC3=O)C(=O)N2CCC[C@@H]2C(=O)N[C@H](CCCCN)C(=O)N2CCC[C@@H]2C(=O)N[C@@H](Cc2ccc(O)cc2)C(=O)N1)C(N)=O
- Activity (HeLa [2]): Non-Toxic
- Activity (HeLa [3]; filed as modulator): Active
- Activity (HeLa [16]): inactive

- Kd [7]: 24.7 µM
Structure (SMILES): N=C(N)NCCC[C@@H]1NC(=O)CNC(=O)[C@H](CO)NC(=O)c2cc3cc(c2)C(=O)NC[C@@H](C(=O)N[C@@H](CCCCN)C(N)=O)NC(=O)[C@@H](Cc2cccc4ccccc24)NC(=O)[C@H](Cc2ccc(O)cc2)NC(=O)[C@@H](CCCCN)NC(=O)[C@@H](Cc2cccc4ccccc24)NC(=O)[C@H](CCCNC3=O)NC1=O
- Activity (HeLa [2]): Non-Toxic
- Activity (HeLa [3]; filed as modulator): Active
